Experimental data from ChEMBL document CHEMBL1134952, “Dual NK(1) antagonists--serotonin reuptake inhibitors as potential antidepressants. Part 2: SAR and activity of benzyloxyphenethyl piperazine derivatives” (Bioorg Med Chem Lett, 2002).
The source made the active and inactive calls. The calls are words filed in the database; no cut-off is given here.

Key:
[1] = target: Sodium-dependent serotonin transporter (Rattus norvegicus, UniProt P31652); assay: Binding affinity against Serotonin transporter in rat cerebral cortex using [3H]paroxetine binding assay.; format: tissue-based
Chain of Sodium-dependent serotonin transporter (P31652 whole entry): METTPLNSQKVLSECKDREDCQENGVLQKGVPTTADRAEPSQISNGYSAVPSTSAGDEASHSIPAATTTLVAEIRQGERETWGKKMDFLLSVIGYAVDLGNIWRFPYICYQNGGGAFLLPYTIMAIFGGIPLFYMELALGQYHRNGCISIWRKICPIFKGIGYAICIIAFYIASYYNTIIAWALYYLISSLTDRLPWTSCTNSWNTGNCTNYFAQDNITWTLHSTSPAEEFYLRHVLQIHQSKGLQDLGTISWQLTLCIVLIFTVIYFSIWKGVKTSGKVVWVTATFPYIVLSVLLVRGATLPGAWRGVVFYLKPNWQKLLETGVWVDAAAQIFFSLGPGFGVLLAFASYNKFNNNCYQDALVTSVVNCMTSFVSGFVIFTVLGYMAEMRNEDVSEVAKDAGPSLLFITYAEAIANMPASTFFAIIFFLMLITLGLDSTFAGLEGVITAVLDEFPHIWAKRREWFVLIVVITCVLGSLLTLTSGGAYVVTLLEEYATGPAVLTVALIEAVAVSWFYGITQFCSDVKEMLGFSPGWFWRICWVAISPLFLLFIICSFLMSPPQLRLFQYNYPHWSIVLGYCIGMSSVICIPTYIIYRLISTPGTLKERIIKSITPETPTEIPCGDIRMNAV
How it was run: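 Rat cerebral cortex membranes, […] protein, incubated 120 min at 25 °C in 50 mM Tris–HCl pH 7.4 with 2 mM MgCl2 and 0.05 nM radioligand. Nonspecific binding taken as the residual binding with excess imipramine present.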

Substance-P receptor [2] = target: T1, Substance-P receptor (Homo sapiens, UniProt P25103); assay: Binding affinity against human Tachykinin receptor 1 expressed in CHO cells using [3H]-substance P as the radioligand; format: cell-based
T1 sequence (P25103 whole entry): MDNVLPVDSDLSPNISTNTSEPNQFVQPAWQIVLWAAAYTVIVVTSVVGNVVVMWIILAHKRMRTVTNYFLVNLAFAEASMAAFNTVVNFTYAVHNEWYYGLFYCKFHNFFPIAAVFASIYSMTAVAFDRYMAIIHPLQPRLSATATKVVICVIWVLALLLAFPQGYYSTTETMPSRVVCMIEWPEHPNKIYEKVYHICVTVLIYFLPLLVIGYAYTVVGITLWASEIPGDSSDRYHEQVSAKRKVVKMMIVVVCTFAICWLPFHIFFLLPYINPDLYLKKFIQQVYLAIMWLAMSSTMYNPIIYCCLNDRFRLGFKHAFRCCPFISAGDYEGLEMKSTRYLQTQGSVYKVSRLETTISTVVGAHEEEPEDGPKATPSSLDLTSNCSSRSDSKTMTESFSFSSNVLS

Substance-P receptor [3] = target: T1, Substance-P receptor; assay: Binding affinity against human Tachykinin receptor 1 expressed in CHO cells using [3H]-substance P as the radioligand; less than 50% inhibition at 10e-5 M; format: cell-based
Rattus norvegicus = assay: Intraperitoneal dose required to increase extracellular 5-HT levels to 250% in the frontal cortex of freely moving rats by using intracerebral microdialysis.; format: functional
Cavia porcellus [4] = assay: Oral dose required attenuate by 50% the duration of vocalizations in the isolation-induced guinea pig pup by vocalization test; format: functional
Cavia porcellus [5] = assay: Oral dose required attenuate by 99% the duration of vocalizations in the isolation-induced guinea pig pup by vocalization test; format: functional
Gerbillinae = assay: Dose required to decrease by 45% the duration of the foot-tapping, indicating efficacious central blockade of NK1 receptors; format: functional

SMILES	IC50 [1] [nM]	IC50 (Substance-P receptor [2]) [nM]	further results
Clc1cc(Cl)cc(COC[C@H](c2ccccc2)N2CCNCC2)c1	2.51	3.16	–
COc1ccccc1C(COCc1cc(C(F)(F)F)cc(C(F)(F)F)c1)N1CCNCC1 (configuration not stated)	251	6.31	–
CNCCC(Oc1ccc(C(F)(F)F)cc1)c1ccccc1 (configuration not stated)	–	–	Log IC50 (Substance-P receptor [3]): inactive
Fc1cccc(C(COCc2cc(C(F)(F)F)cc(C(F)(F)F)c2)N2CCNCC2)c1F (configuration not stated)	316	3.16	–
COc1c(Br)cc(Br)cc1COCC(c1ccccc1)N1CCNCC1 (configuration not stated)	6.31	7.94	–
Clc1cccc(COCC(c2ccccc2)N2CCNCC2)c1 (configuration not stated)	7.94	398	–
COc1ccc(C(COCc2cc(C(F)(F)F)cc(C(F)(F)F)c2)N2CCNCC2)cc1 (configuration not stated)	100	50.1	–
Fc1ccc(C(COCc2cc(C(F)(F)F)cc(C(F)(F)F)c2)N2CCNCC2)cc1 (configuration not stated)	158	100	–
Brc1cc(Br)cc(COC[C@H](c2ccccc2)N2CCNCC2)c1	10	3.16	Dose (Rattus norvegicus): 3.2e-05 M/kg; Dose (Cavia porcellus [4]): 1e-05 M/kg; Dose (Cavia porcellus [5]): 3.5e-05 M/kg; Dose (Gerbillinae): 3.2e-05 M/kg
Fc1ccccc1C(COCc1cc(C(F)(F)F)cc(C(F)(F)F)c1)N1CCNCC1 (configuration not stated)	200	5.01	–
CC(C)c1cccc(C(COCc2cc(C(F)(F)F)cc(C(F)(F)F)c2)N2CCNCC2)c1 (configuration not stated)	316	39.8	–
Fc1cc(COCC(c2ccccc2)N2CCNCC2)cc(C(F)(F)F)c1 (configuration not stated)	15.8	12.6	–
Cc1cc(C)cc(COCC(c2ccccc2)N2CCNCC2)c1 (configuration not stated)	–	25.1	–
CC(C)(C)c1cc(COCC(c2ccccc2)N2CCNCC2)cc(C(C)(C)C)c1 (configuration not stated)	1000	–	–
FC(F)(F)c1cc(COCC(c2cccc(Cl)c2)N2CCNCC2)cc(C(F)(F)F)c1 (configuration not stated)	251	1.58	–
FC(F)(F)c1cc(COCC(c2ccccc2Cl)N2CCNCC2)cc(C(F)(F)F)c1 (configuration not stated)	200	1.58	–
FC(F)(F)c1cc(COCC(c2ccccc2)N2CCNCC2)cc(C(F)(F)F)c1 (configuration not stated)	251	5.01	–
Brc1cc(Br)cc(COC[C@@H](c2ccccc2)N2CCNCC2)c1	31.6	12.6	–
Clc1cc(Cl)cc(COC[C@@H](c2ccccc2)N2CCNCC2)c1	12.6	25.1	–
Fc1cc(F)cc(COCC(c2ccccc2)N2CCNCC2)c1 (configuration not stated)	0.794	200	–
COc1cccc(C(COCc2cc(C(F)(F)F)cc(C(F)(F)F)c2)N2CCNCC2)c1 (configuration not stated)	200	1	–
Brc1cc(I)cc(COCC(c2ccccc2)N2CCNCC2)c1 (configuration not stated)	25.1	1.26	–
FC(F)(F)c1cc(COCC(c2ccc(Cl)c(Cl)c2)N2CCNCC2)cc(C(F)(F)F)c1 (configuration not stated)	200	5.01	–
